Source: PubChem BioAssay (several laboratories)
ERa coact pot: enhances coactivator binding to human estrogen receptor alpha. P03372. TR-FRET ERalpha-LBD/SRC-Cy5 coactivator binding, 2 h; 100 = basal binding, no effect. coactivator binding (% of control), % at 25.6 µM. 1.3% of 86,000 active; in the data active = activity above about 200%;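 also: binding measured in presence of low estradiol as agonist stimulus; 0% = peptide alone without receptor and 100% = receptor with peptide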
Pyk2 oligo antag: blocks oligomerization of human Pyk2 in cells; 0.83% of 99,000 active; z-score (the deposit names both 25 µM and 10 µM); Q14289; Q293 cells, Pyk2 FERM NanoBiT luminescence; active compounds read low;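 active = Z-score of -3 or lower, scaled per plate to the spread of control and sample wells; inactive = z-score above -3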;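 also: negative z-score means lost luminescence so less FERM oligomerization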
SF-1 act: activates the human nuclear receptor SF-1; Q13285; 1.9% of 65,000 active; AID 522; CHO-K1 Gal4-SF-1 LBD luciferase reporter; % increase over DMSO SF-1-specific signal; activation, % at 10 µM;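 active = activation above the mean activation of all tested compounds plus 3 SD, cut at about 50% in these data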
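Material: Transient Gal4-SF-1 LBD reporter, CHO-K1 | Input: 4,000 cells/well | Dosing: One dose, 10 µM compound, 1% DMSO | Incubation: 20 h compound treatment, 37 °C | Detection: SteadyLite luciferase luminescence | Evaluation: Percent activation relative to DMSO median and mock-transfected background | Benchmarks: DMSO-treated SF-1-transfected cells as negative, DMSO-treated mock-transfected cells lacking SF-1 as background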
ERa SRC1 inh: blocks coactivator binding to human estrogen receptor alpha. P03372. TR-FRET ER-alpha LBD / SRC-1 peptide, estradiol-bound. inhibition, % at 25.6 µM. 1.7% of 86,000 active. AID 629; in the data active = inhibition above about 50%;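 also: 0% = receptor plus peptide control and 100% = peptide only without receptor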
ERb SRC1 inh: blocks coactivator binding to human estrogen receptor beta; Q92731; TR-FRET ER-beta LBD / SRC1-Cy5 peptide binding; receptor agonist-loaded with 1 µM estradiol; inhibition, % at 25.6 µM; 1.3% of 86,000 active;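 active = compounds whose percent inhibition of the receptor-coactivator binding signal exceeds about 50% in the single-dose screen, limit read from the data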;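 also: 0% = receptor plus peptide wells without compound and 100% = peptide-only wells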
Target sequence (Q92731 whole entry, looked up, the tested form may be a part): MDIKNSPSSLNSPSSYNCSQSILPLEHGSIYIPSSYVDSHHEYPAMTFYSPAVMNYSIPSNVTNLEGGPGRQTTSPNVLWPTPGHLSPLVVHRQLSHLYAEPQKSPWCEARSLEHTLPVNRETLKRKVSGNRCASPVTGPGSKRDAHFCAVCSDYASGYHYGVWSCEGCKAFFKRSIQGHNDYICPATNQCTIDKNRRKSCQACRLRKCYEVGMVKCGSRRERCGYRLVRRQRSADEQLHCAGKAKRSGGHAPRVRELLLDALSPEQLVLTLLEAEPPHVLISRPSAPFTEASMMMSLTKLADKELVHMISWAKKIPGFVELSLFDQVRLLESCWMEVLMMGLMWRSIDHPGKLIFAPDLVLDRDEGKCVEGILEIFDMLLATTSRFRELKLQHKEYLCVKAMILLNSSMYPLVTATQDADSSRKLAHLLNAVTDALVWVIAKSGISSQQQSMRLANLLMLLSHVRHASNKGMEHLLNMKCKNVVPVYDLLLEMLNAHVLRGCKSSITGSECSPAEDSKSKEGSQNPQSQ
RORA act: RORA (human) activation | activation, % at 10 µM | CHO-K1 Gal4-RORA LBD luciferase reporter, luminescence; percent increase over mock-subtracted basal signal | P35398 | 1.5% of 65,000 active;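 active = activation above the mean of all tested compounds plus 3 SD, cut at about 49% in these data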;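 also: 0% = DMSO-treated RORA cells and 100% = added signal equal to DMSO minus mock-transfected cells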
* = called active by the depositor; nt = not tested or not shown; + = active, no number; [ ] = dose if it differs, or a comment. Compounds with a hit are over-represented: about 4.8% of the library has one in this group of screens.

SMILES	ERa coact pot	Pyk2 oligo antag	SF-1 act	ERa SRC1 inh	ERb SRC1 inh	RORA act
COc1ccc(CCC(=O)NCc2ccco2)cc1	212*[fluorescence artefact?]	0.25	8	58*[fluorescence artefact?]	49	-17
CCOc1ccc(N=CC2=C(O)CC(C)(C)CC2=O)cc1	104	-0.58	68*	31	-3	15
CCOC(=O)C1Cc2ccccc2CN1 (configuration not stated)	102	-0.02	-14	-5	57*[fluorescence artefact?]	-12
CC(NC(=O)c1ccco1)C(c1cccs1)N1CCOCC1 (configuration not stated)	nt	nt	16	nt	nt	16
O=C(CSc1nnnn1-c1ccccc1)CC(=O)Nc1ccc(Cl)cc1	120	-0.01	-11	-3	5	0
COc1ccc(NC(=O)c2oc3ccccc3c2NC(=O)c2ccc(OC)c(OC)c2)c(OC)c1	nt	nt	8	nt	nt	-18
O=C(Cn1c(=O)oc2cc(S(=O)(=O)N3CCCCCC3)ccc21)NC1CCCCC1	349*	nt	2	32	38	15
CCOC(=O)CN(C(=O)CSc1nnc(CNc2ccc(C)cc2C)n1CC)c1ccccc1	97	0.23	-6	-3	1	-10
O=C(Nc1ccccn1)c1ccc(NC(=O)c2ccco2)cc1	117	-0.42	60*	3	-2	71*
Cc1ccc(NC(=O)c2cc([N+](=O)[O-])ccc2NCc2cccnc2)cc1Cl	nt	-3.7*	nt	nt	nt	nt
CC1CN(c2nc3ccccn3c(=O)c2/C=C(\C#N)S(=O)(=O)c2ccccc2)CC(C)O1 (configuration not stated)	108	-2.5	-2	-2	0	-7
Cc1cc(C)n2c(SC/C(O)=C(\C#N)c3nc4ccccc4[nH]3)nnc2n1	0	0.48	-2	97*[fluorescence artefact?]	69*[fluorescence artefact?]	-2
CCCOc1ccc(/C(O)=C2/C(=O)C(=O)N(CCN(CC)CC)C2c2ccncc2)cc1 (configuration not stated)	111	nt	-1	6	0	7
CS(=O)(=O)N1CCN(c2ccc(NC(=O)c3ccc(Br)o3)cc2)CC1	103	-0.52	56*	2	-2	17
Cc1ccc(-n2c(C)cc(C(=O)COC(=O)c3c(C)noc3C)c2C)cc1	91	-1.1	79*	-3	-9	2
CCOc1cccc(C2c3c(oc4cc(C)c(C)cc4c3=O)C(=O)N2CCCN(C)C)c1 (configuration not stated)	106	nt	-13	0	-6	19
N#Cc1cc2c(nc1SCC(=O)Nc1sc3c(c1C#N)CCC3)CCC2	113	-0.99	nt	-4	13	nt
O=C(NCc1ccco1)c1ccc(C(=O)NCc2ccco2)s1	nt	0.46	nt	nt	nt	nt
O=C(NCC1CCCO1)c1coc2nc3ccccc3nc12 (configuration not stated)	nt	-0.05	57*	nt	nt	3
O=C(Nc1ccc(-c2nc3ncccc3o2)cc1)c1ccc(Br)o1	269*[fluorescence artefact?]	0.72	-23	41	-10	-20
O=c1cc(-c2ccccc2)nc2n1Cc1ccccc1-2	75	-0.16	-15	34	55*[fluorescence artefact?]	2
CN(c1ccccc1)c1nc2ccsc2c(=O)s1	78	-0.89	50*	5	14	32
N#Cc1c(NC(=O)c2cc(C3CC3)on2)sc2c1CCC2	81	nt	80*	11	19	26
CCC(=O)Nc1c(C#N)c2nc3ccccc3nc2n1C1CCCCC1	101	0.27	-9	65*[fluorescence artefact?]	34	-19
O=C(Cc1cccs1)Nc1ccccn1	72	0.91	0	56*	55*	-15
SMILES	ERa coact pot	Pyk2 oligo antag	SF-1 act	ERa SRC1 inh	ERb SRC1 inh	RORA act
O=C(CSc1oc(-c2ccc(F)cc2)nc1S(=O)(=O)c1ccc(F)cc1)NCC1CCCO1 (configuration not stated)	86	-0.67	6	15	16	-6
O=C(COC(=O)c1ccccc1NC(=O)c1ccco1)Nc1ccc2c(c1)OCO2	88	-3.8*	-2	71*[fluorescence artefact?]	22	-6
Cc1c(C(=O)Nc2cnccn2)oc2ccccc12	93	0.11	56*	3	5	45
O=C(N/N=C(\c1ccccc1)c1cccnc1)C(O)(c1ccccc1)c1ccccc1	nt	-3.9*	nt	nt	nt	nt
CCc1nnc(NC(=O)c2cc3c(s2)CCCCC3)s1	127	0.98	74*	8	10	34
CCCc1cc(N2CCN(c3ccccn3)CC2)n2nc(C)c(-c3ccccc3)c2n1	242*[fluorescence artefact?]	1.1	4	5	25	24
CCn1nnc(NC(=O)c2cccc(-c3cc4ccccc4oc3=O)c2)n1	93	-1.7	55*	2	2	20
O=C(OCc1nnc(-c2ccccc2)o1)c1ccc(S(=O)(=O)NCc2ccco2)cc1	110	-0.45	-2	53*[fluorescence artefact?]	49	-19
O=C(NCc1ccccc1)c1noc2c1CCCCC2	106	0.37	52*	-5	5	30
Cc1[nH]nc2c1C(c1ccccn1)N(c1ccc(Br)cc1)C2=O (configuration not stated)	103	-0.81	2	77*[fluorescence artefact?]	-3	10
COc1ccc(C2CC(c3c(-c4ccccc4)c4cc(Cl)ccc4[nH]c3=O)=NN2S(C)(=O)=O)cc1OC (configuration not stated)	131	-0.17	nt	69*	43	nt
CCc1nnc2c3cnn(-c4ccc(C)c(C)c4)c3ncn12	nt	nt	58*	nt	nt	57*
c1ccc(C(Cc2nc(-c3ccccn3)no2)c2ccccc2)cc1	119	-2.1	14	17	1	20
CCOC(=O)C1=C(O)/C(=C/c2ccc(C)o2)SC1=NC(=O)c1ccccc1C	59	nt	nt	64*[fluorescence artefact?]	39	nt
O=C(CSc1nnnn1-c1ccccc1)Nc1nsc(-c2ccccc2)n1	143	-0.43	3	27	9	-5
CC1(C(=O)NC2CCCCCCC2)CC1(Cl)Cl (configuration not stated)	nt	0.24	nt	nt	nt	nt
CCSc1nc2c(c(=O)[nH]1)C(C(C)C)C(C#N)=C(N)O2 (configuration not stated)	122	nt	-14	-17	-8	3
COc1cccc2cc(C(=O)N3CCCCC3C)c(=O)oc12 (configuration not stated)	112	-1.1	nt	-15	-24	nt
CCCC(=O)Nc1nnc(CC(=O)N2CCCC2)s1	98	-0.2	8	-6	6	4
CCC(C)NC(=S)NNC(=O)c1ccc(C(C)(C)C)cc1 (configuration not stated)	nt	2.9	nt	nt	nt	nt
Cc1cc(C)c(-c2c(O)c3cnn(-c4ccccc4)c3[nH]c2=O)c(C)c1	nt	0.5	nt	nt	nt	nt
Cc1cc(C)c2c(=O)[nH]c(SCC(=O)c3ccc(C(C)C)cc3)nc2n1	558*[fluorescence artefact?]	-0.08	nt	12	12	nt
CCOC(=O)c1sc(Nc2ccc(C)cc2C)nc1C	85	-2.8	nt	13	5	nt
CCN1C(=O)/C(=C2/Sc3ccc(OC)cc3N2C)SC1=Nc1ccc(C(C)=O)cc1	96	nt	8	36	31	7
O=C1CCn2nc(-c3ccc(Cl)cc3)cc2N1	99	nt	31	-1	0	61*
COc1ccc(C2=NOC(C(=O)N3CCOCC3)C2)cc1OC (configuration not stated)	104	0.11	28	-12	-9	2
CCOc1cc(CNc2ccc3c(c2)CCC3)ccc1OC	97	nt	nt	-7	1	nt
CCC(Sc1nc(N)c(NC(=O)c2ccc(OC)c(OC)c2)c(=O)[nH]1)C(=O)OC (configuration not stated)	86	nt	-4	0	-8	-20
COCCn1nnnc1C(c1cccs1)N1CCN(c2cc(C)ccc2C)CC1 (configuration not stated)	103	-1.7	-16	0	-4	-12
